Assay results taken from ChEMBL document CHEMBL1124779, “Synthesis and antitumor activity of 1-[[(dialkylamino)alkyl]amino]-4-methyl-5H-pyrido[4,3-b]benzo[e]- and -benzo[g])indoles. A new class of antineoplastic agents” (1990).
In brackets after ≈: the same amount, converted by molar mass. Several values for one entry are separate records, joined by “and”; a condition that tells them apart may be missing. Equal entries are not always repeated.

Key:
L1210 [1] = experiment: Cytotoxicity in the multiple tumor disk diffusion soft agar assay at the dose of 15 ug/disk against leukemia L1210; format: functional, Mus musculus
Summary of the method: (§1)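 Soft agar disk diffusion: bottom layer 0.8% noble agar, top layer 0.47% noble agar, both in 1:1 CMRL-Fischer medium with 11% horse serum. Top layer seeded with 5×10^3 L1210 cells or 10^6 solid tumor cells (C38, PO3). Drug applied on a dried 6-mm filter-paper disk. Incubation 7-11 days. Inhibition zone measured by inverted microscope, in units (1 unit = 30 μm).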

P388 [2] = experiment: In vivo T/C (survival time treated/survival time control x 100) was determined against P388 leukemia cells at 20 mg/Kg; format: functional, Mus musculus
Summary of the method: (§2)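 B6D2 F1 mice, at least five per group, were inoculated ip on day 0 with 10^6 viable P388 cells (25 mL/kg). Compounds were dissolved in distilled water and given ip (25 mL/kg) daily on days 1–4. Mortality was checked daily, with necropsy of dead animals. T/C×100 was median survival, treated versus control. Survivors beyond 50 days counted as cured and were excluded from the median.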

Mus musculus [3] = organism: Mus musculus; experiment: (§3) In vitro cytotoxicity was determined against P388 leukemia cells; format: functional; settings: read-out: ID50 (the source's name)
Summary of the method: (§4)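 P388 cells in exponential growth, RPMI 1640 with 2 mM glutamine, 10 μM 2-mercaptoethanol and 10% FCS, 5% CO2, 37 °C. Cells at 10^5 cells/mL. Drugs in distilled water added on day 0. Cells counted by Coulter counter after 96 h. ID50 (μg/mL, 50% inhibition of proliferation) estimated by regression of concentration/response data.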

[4] = Cytotoxicity in the multiple tumor disk diffusion soft agar assay at the dose of 15 ug/disk against solid tumor C38.; format: functional, Mus musculus; summary of the method: as §1
[5] = Cytotoxicity in the multiple tumor disk diffusion soft agar assay at the dose of 15 ug/disk against solid tumor PO3; format: functional, Mus musculus; summary of the method: as §1
[6] = Tested for the change in body weight between day 1 and 7 for murine solid tumor model 3LL early stage that is subcutaneously implanted by the intravenous treatment at the dose of 20 mg/kg in 1-4 schedule; format: functional, Mus musculus
Mus musculus [7] = experiment: In vivo total number of survivors was determined against L1210 Leukemia cells out of 8 mouse at 50 day; format: functional, Leukemia cell
Summary of the method: (§5)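 B6D2 F1 mice, at least five per group, were inoculated ip on day 0 with 10^5 viable L1210 cells (25 mL/kg). Compounds were dissolved in distilled water and given ip (25 mL/kg) on days 1–4. Deaths were checked daily, with necropsy to separate tumor from toxic death. T/C×100 was median survival of treated over controls. Mice surviving over 50 days counted as cured and were excluded from the median.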

Mus musculus [8] = experiment: In vivo total number of survivors was determined against P388 leukemia cells out of 5 mouse at 50 day; format: functional; summary of the method: as §2
[9] = Tested for mean number of metastases in treated/control animals x 100 (% T/C) for murine solid tumor model 3LL early stage that is intramuscularly implanted by the intravenous treatment at the dose of 20 mg/kg in 1-4 schedule; settings: Mus musculus
L1210 [10] = experiment: Tested for cytotoxicity in the multiple tumor disk diffusion soft agar assay at the dose of 15 ug/disk against leukemia L1210; format: functional, Mus musculus; summary of the method: as §1
P388 [11] = experiment: as §3; format: functional; settings: Mus musculus, read-out: ID50 (the source's name); summary of the method: as §4
[12] = Tested for cytotoxicity in the multiple tumor disk diffusion soft agar assay at the dose of 15 ug/disk against solid tumor C38; format: functional, Mus musculus; summary of the method: as §1
L1210 [13] = experiment: In vivo T/C (survival time treated/survival time control x 100) was determined against L1210 leukemia cells at 20 mg/Kg; format: functional, Mus musculus; summary of the method: as §5
[14] = Tested for cytotoxicity in the multiple tumor disk diffusion soft agar assay at the dose of 15 ug/disk against solid tumor PO3; format: functional, Mus musculus; summary of the method: as §1
P388 [15] = experiment: In vivo T/C (survival time treated/survival time control x 100) was determined against P388 leukemia cells at 40 mg/Kg; format: functional, Mus musculus; summary of the method: as §2
P388 [16] = experiment: In vivo T/C (survival time treated/survival time control x 100) was determined against P388 leukemia cells at 5.0 mg/Kg; format: functional, Mus musculus; summary of the method: as §2

SMILES | Cytotoxicity (L1210 [1]) | T/C x100 (P388 [2]) | Cytotoxicity [4] | Cytotoxicity [5] | Cytotoxicity (L1210 [10]) | IC50 (P388 [11]) | further results
Cc1c[nH]c(NCC(C)CN(C)C)c2c3c(ccc4cc(O)ccc43)nc1-2 (stereo not drawn) | 300 U | 213 | 675 U | 850 U | – | – | IC50 (Mus musculus [3]): 0.1 µg/mL (≈ 0.276 µM); Change in weight [6]: -1.7 g; Survivors (Mus musculus [7]): 2; Survivors (Mus musculus [8]): 3; T/C [9]: 0%
Cc1cnc(NCCCN(C)C)c2c1[nH]c1ccc3ccccc3c12 | – | – | – | – | 550 U | 0.1 µg/mL (≈ 0.301 µM) | Cytotoxicity [12]: 675 U
CCN(CC)CCCNc1ncc(C)c2c1c1ccc3cc(O)ccc3c1n2C | 300 U | 124 | 325 U | 350 U | 400 U | 0.1 µg/mL (≈ 0.256 µM) | –
COc1ccc2c(ccc3[nH]c4c(C)cnc(NCCCN(C)C)c4c32)c1 | 750 U and 350 U | – | – | – | – | 0.75 µg/mL (≈ 2.07 µM) | T/C x100 (L1210 [13]): 127; Cytotoxicity [12]: 800 U and 450 U; Cytotoxicity [14]: 630 U and 300 U
CCN(CC)CCCNc1ncc(C)c2c1c1ccc3c(OC)cccc3c1n2C | 450 U | – | 430 U | – | – | 0.75 µg/mL (≈ 1.85 µM) | T/C x100 (P388 [15]): 124
CCN(CC)CCCNc1[nH]cc(C)c2nc3c(ccc4cc(OC)ccc43)c1-2 | 200 U | – | 285 U | 200 U | 325 U | 0.5 µg/mL (≈ 1.28 µM) | T/C x100 (P388 [15]): 131
COc1cccc2c1ccc1c2[nH]c2c(C)cnc(NCCCN(C)C)c21 | 280 U | 121 | – | 225 U | – | 0.15 µg/mL (≈ 0.414 µM) | –
Cc1cnc(NCCCN(C)C)c2c3cc(O)ccc3n(C)c12 | – | – | – | – | – | – | T/C x100 (P388 [16]): 128
